Laboratory results reported in ChEMBL document CHEMBL1126267, “A novel synthesis and potent antiinflammatory activity of 4-hydroxy-2(1H)-oxo-1-phenyl-1,8-naphthyridine-3-carboxamides” (1992).

Experiments:
Assay type in all cases: functional
Conditions in all cases: route oral
Rattus norvegicus [1] = test: Inhibition of Zymosan-induced rat's paw edema(ZPE) after peroral administration of 100 mg/kg dose.
Outline: (§1)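 Male Wistar rats (about 150 g) were dosed orally with compound suspended in 5% arabic gum, 1 h before a subplantar hind-paw injection of 0.1 mL saline. The irritant was 1% zymosan for 33 or 1% λ-carrageenin for 34. Paw volume was measured by plethysmograph before dosing and at 4 h (zymosan) or 3 h (carrageenin). Swelling is relative to initial volume, as mean ± SEM. % inhibition is versus the control group's mean swelling.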

Rattus norvegicus [2] = test: Compound was tested for the inhibition of rat reversed passive Arthus pleurisy after peroral administration of 100 mg/kg dose at 0.73 mL of exudate volume with 0.86 mL of control (injected intrapleurally)
Outline: (§2)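 Male Wistar rats (about 250 g) were given compound orally before the antiserum. Under ether anesthesia, 0.2 mL rabbit anti-egg albumin antiserum was injected intrapleurally. After 30 min, egg albumin (15 mg/100 g body weight in 0.1 mL saline) was given iv. Rats were killed 4.5 h later and the thoracic cavity was rinsed with 5 mL saline. Exudate volume and infiltrated cell number were measured, with inhibition % versus controls as mean ± SEM.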

Rattus norvegicus [3] = test: Antiinflammatory activity on Carrageenan rat's paw edema(CPE) after peroral administration of 100 mg/kg dose with control swelling of 90.0%
Rattus norvegicus [4] = test: Antiinflammatory activity on Zymosan-induced rat's paw edema(ZPE) after peroral administration of 100 mg/kg dose with control swelling of 85.5%
Outline: (§3)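 Male Wistar rats weighing about 150 g were dosed orally with compound suspended in 5% arabic gum. 1 h later, 1% zymosan in 0.1 mL saline was injected subplantarly into the hind paw. Paw volume was measured by plethysmograph before dosing and 4 h after zymosan, with edema as the volume difference. Inhibition % was derived from mean swelling versus the control group.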

Rattus norvegicus [5] = test: Compound was tested for the inhibition of rat reversed passive Arthus pleurisy after peroral administration of 100 mg/kg dose at 3.37*10e6 no of cells with 3.86*10e6 cells of control
Outline: (§4)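 Male Wistar rats (about 250 g) under ether received 0.2 mL rabbit anti-egg-albumin antiserum intrapleurally. Thirty min later they got 15 mg EA/100 g body weight in 0.1 mL saline iv. Compounds were given orally beforehand. Rats were killed 4.5 h after induction and the thoracic cavity rinsed with 5 mL saline. Exudate volume and infiltrated cell count were read as mean ± SE. % inhibition is versus control.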

Rattus norvegicus [6] = test: Inhibition of carrageenan-induced rat's paw edema (CPE) after peroral administration of 100 mg/kg dose.; outline: as §1
Rattus norvegicus [7] = test: Compound was tested for the inhibition of rat reversed passive Arthus pleurisy after peroral administration of 100 mg/kg dose at 0.71 mL of exudate volume with 0.84 mL of control (injected intrapleurally); outline: as §2
Rattus norvegicus [8] = test: Compound was tested for the inhibition of rat reversed passive Arthus pleurisy after peroral administration of 100 mg/kg dose at 4.81*10e6 no of cells with 5.72*10e6 cells of control; outline: as §4
Rattus norvegicus [9] = test: Antiinflammatory activity on Carrageenan rat's paw edema(CPE) after peroral administration of 100 mg/kg dose with control swelling of 68.1%
Rattus norvegicus [10] = test: Antiinflammatory activity on Zymosan-induced rat's paw edema(ZPE) after peroral administration of 100 mg/kg dose with control swelling of 62.8%; outline: as §3
Rattus norvegicus [11] = test: Compound was tested for the inhibition of rat reversed passive Arthus pleurisy after peroral administration of 100 mg/kg dose at 3.44*10e6 no of cells with 7.4*10e6 cells of control; outline: as §4
Rattus norvegicus [12] = test: Compound was tested for the inhibition of rat reversed passive Arthus pleurisy after peroral administration of 100 mg/kg dose at 0.58 mL of exudate volume with 0.82 mL of control (injected intrapleurally); outline: as §2
Rattus norvegicus [13] = test: Antiinflammatory activity on Carrageenan rat's paw edema(CPE) after peroral administration of 100 mg/kg dose with control swelling of 73.7%
Rattus norvegicus [14] = test: Antiinflammatory activity on Zymosan-induced rat's paw edema(ZPE) after peroral administration of 100 mg/kg dose with control swelling of 72.9%; outline: as §3

Compound | inhibition in vivo at 100 mg/kg (Rattus norvegicus [1]) [%] | inhibition in vivo at 100 mg/kg (Rattus norvegicus [2]) [%] | Swelling (Rattus norvegicus [3]) [%] | Swelling (Rattus norvegicus [4]) [%] | inhibition in vivo at 100 mg/kg (Rattus norvegicus [5]) [%] | inhibition in vivo at 100 mg/kg (Rattus norvegicus [6]) [%] | inhibition in vivo at 100 mg/kg (Rattus norvegicus [7]) [%] | inhibition in vivo at 100 mg/kg (Rattus norvegicus [8]) [%] | Swelling (Rattus norvegicus [9]) [%] | Swelling (Rattus norvegicus [10]) [%] | inhibition in vivo at 100 mg/kg (Rattus norvegicus [11]) [%] | inhibition in vivo at 100 mg/kg (Rattus norvegicus [12]) [%] | Swelling (Rattus norvegicus [13]) [%] | Swelling (Rattus norvegicus [14]) [%]
Cc1ccccc1NC(=O)c1c(O)c2cccnc2n(-c2ccccc2)c1=O | 11.7 | 16.9 | 81.2 | 75.5 | 16.6 | 9.8 | – | – | – | – | – | – | – | –
O=C(Nc1ccc([N+](=O)[O-])cc1)c1c(O)c2cccnc2n(-c2ccccc2)c1=O | -7.6 | – | – | – | – | -25.8 | 16.7 | 18.5 | 85.7 | 67.6 | – | – | – | –
O=C(NCc1cccnc1)c1c(O)c2cccnc2n(-c2ccccc2)c1=O | 25.5 | – | – | – | – | 14.7 | – | – | – | – | 53.5 | 29.3 | 62.8 | 54.3
